Reference: ChEMBL document CHEMBL3286314, “Tetraoxane-pyrimidine nitrile hybrids as dual stage antimalarials” (J Med Chem, 2014)
Activity calls are given as the source filed them. The calls are words filed in the database; no cut-off is given here.

Assays:
Plasmodium falciparum [1] = experiment: Antiplasmodial activity against chloroquine-sensitive Plasmodium falciparum 3D7 after 48 hrs by FACS analysis; assay type: functional, organism-based; settings: 3D7, 48 h
[2] = Cytotoxicity against mouse NIH/3T3 cells; assay type: cell-based, NIH3T3
[3] = Inhibition of Plasmodium falciparum recombinant falcipain-2 after 30 mins by spectrofluorometric analysis
Summary of the method: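 Recombinant falcipain-2 (~1 nM) preincubated 30 min at room temperature with inhibitor (from 100× DMSO stocks) in 100 mM sodium acetate pH 5.5, 10 mM dithiothreitol. Then Z-Leu-Arg-AMC substrate added (final 25 μM). Fluorescence monitored continuously for 30 min at room temperature; IC50 from activity plots.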

Plasmodium falciparum [4] = experiment: Inhibition of falcipain-2-mediated hemoglobin degradation in ring stage Plasmodium falciparum assessed as development of swollen digestive vacuoles at 123 nM after 24 hrs
Summary of the method: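 Cultured parasites exposed to 123 nM compound for 24 h starting at ring stage. Examined for swollen digestive vacuoles with erythrocyte-cytoplasm staining characteristics.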

[5] = Cytotoxicity against HEK293T cells; assay type: cell-based, HEK-293T; settings: human
[6] = Selectivity index, ratio of CC50 for mouse NIH/3T3 cells to IC50 for chloroquine-resistant Plasmodium falciparum W2; assay type: functional
Summary of the method: (§1)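 SI taken as in vitro cytotoxicity IC50 on HEK293T or NIH3T3 cells divided by the P. falciparum W2 growth-inhibition IC50.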

Plasmodium falciparum [7] = experiment: Antiplasmodial activity against chloroquine-resistant Plasmodium falciparum W2 after 48 hrs by FACS analysis; assay type: functional, organism-based; settings: W2, 48 h
Summary of the method: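 Synchronized ring-stage parasites cultured 48 h with multiple compound concentrations (from 1000× DMSO stocks) in RPMI 1640 with 10% human serum. Fixed in 1% formaldehyde/PBS pH 7.4 for 48 h at room temperature, stained with YOYO-1 (1 nM) in 0.1% Triton X-100/PBS. Parasitemia read by flow cytometry; IC50 from curve fits of percentage of control parasitemia.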

[8] = Selectivity index, ratio of CC50 for HEK293T cells to IC50 for chloroquine-resistant Plasmodium falciparum W2; assay type: functional, HEK-293T; summary of the method: as §1
Plasmodium falciparum [9] = experiment: Antiplasmodial activity against atovaquone-resistant Plasmodium falciparum FCR3 after 48 hrs by FACS analysis; assay type: functional, organism-based; settings: FCR3, 48 h
Plasmodium berghei [10] = experiment: Antiplasmodial activity against Plasmodium berghei ANKA infected in C57Bl/6J mouse assessed as parasitemia level at 30 mg/kg/day, ip qd for 5 days measured on day 8 post-infection by microscopic/flow cytometric analysis; assay type: functional, organism-based
Summary of the method: (§2)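 C57Bl/6J mice infected intraperitoneally with 2 × 10^6 GFP-expressing P. berghei ANKA-infected erythrocytes. Treatment started at parasitemia ca. 3.9% (day 4 postinfection): 30 mg/kg bw once daily ip for 5 days. Controls received equivalent drug vehicle. Parasitemia was followed daily by microscopy and flow cytometry; disease symptoms and survival were also recorded daily.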

Plasmodium berghei [11] = experiment: Antiplasmodial activity against Plasmodium berghei ANKA infected in C57Bl/6J mouse assessed as survival at 30 mg/kg/day, ip qd for 5 days measured on day 18 post-infection; assay type: functional, organism-based; summary of the method: as §2
Plasmodium berghei [12] = experiment: Antiplasmodial activity against Plasmodium berghei ANKA infected in C57Bl/6J mouse assessed as parasitemia level at 30 mg/kg/day, ip qd for 5 days measured on day 18 post-infection by microscopic/flow cytometric analysis; assay type: functional; settings: route intraperitoneal; summary of the method: as §2
[13] = Half life of the compound in 18 equiv of FeSO4 in aqueous acetonitrile assessed as N'-(5-bromo-2-cyanopyrimidin-4-yl)-N'-isobutyl-4-oxocyclohexanecarbohydrazide level by LC-MS analysis; assay type: physicochemical; settings: buffer
Summary of the method: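 Aqueous solution of compound treated with high concentration of iron(II) sulfate; mixture analysed by LCMS. Decomposition to the ketone product fitted to first-order decay kinetics to give the half-life.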

Plasmodium berghei [14] = experiment: Antiplasmodial activity against liver stage Plasmodium berghei infected in human HuH7 cells assessed as decrease in parasite load at 10 uM treated for 1 hr prior to infection measured after 48 hrs by luciferase luminescence assay; settings: Huh-7
Plasmodium berghei [15] = experiment: Antiplasmodial activity against liver stage Plasmodium berghei infected in human HuH7 cells assessed as decrease in parasite load at 2 uM treated for 1 hr prior to infection measured after 48 hrs by luciferase luminescence assay; settings: Huh-7

SMILES: CC(C)CN(NC(=O)C1CCC2(CC1)OOC1(OO2)C2CC3CC(C2)CC1C3)c1ccnc(C#N)n1 (stereo not given)
- IC50 (Plasmodium falciparum [1]): 13.1 nM
- CC50 [2]: 900 nM
- IC50 [3]: 909 nM
- inhibition (Plasmodium falciparum [4]): inactive
- CC50 [5]: > 100000 nM
- Ratio CC50/IC50 [6]: 19
- IC50 (Plasmodium falciparum [7]): 47.3 nM
- Ratio CC50/IC50 [8]: >2114
- IC50 (Plasmodium falciparum [9]): 30.3 nM

SMILES: N#Cc1ncc(Br)c(N(CC2CCCC2)NC(=O)C2CCC3(CC2)OOC2(OO3)C3CC4CC(C3)CC2C4)n1 (stereo not given)
- IC50 (Plasmodium falciparum [1]): 70.7 nM
- CC50 [2]: 5500 nM
- IC50 [3]: 112 nM
- CC50 [5]: > 100000 nM
- Ratio CC50/IC50 [6]: 186
- IC50 (Plasmodium falciparum [7]): 29.5 nM
- Ratio CC50/IC50 [8]: >3390

SMILES: CC(C)CN(NC(=O)C1CCC2(CC1)OOC1(OO2)C2CC3CC(C2)CC1C3)c1cc(Cl)nc(C#N)n1 (stereo not given)
- IC50 (Plasmodium falciparum [1]): 28.4 nM
- CC50 [2]: 1700 nM
- IC50 [3]: 978 nM
- inhibition (Plasmodium falciparum [4]): inactive
- CC50 [5]: > 100000 nM
- Ratio CC50/IC50 [6]: 35
- IC50 (Plasmodium falciparum [7]): 48.9 nM
- Ratio CC50/IC50 [8]: >2045
- IC50 (Plasmodium falciparum [9]): 37.7 nM

SMILES: CC(C)CN(NC(=O)C1CCC2(CC1)OOC1(OO2)C2CC3CC(C2)CC1C3)c1nc(C#N)ncc1Br (stereo not given)
- IC50 (Plasmodium falciparum [1]): 58.1 nM
- CC50 [2]: 8000 nM
- IC50 [3]: 16.4 nM
- inhibition (Plasmodium falciparum [4]): Active
- CC50 [5]: > 100000 nM
- Ratio CC50/IC50 [6]: 816
- IC50 (Plasmodium falciparum [7]): 9.8 nM
- Ratio CC50/IC50 [8]: >10000

SMILES: CC(C)CN(NC(=O)C1CCC2(CC1)OOC1(OO2)C2CC3CC(C2)CC1C3)c1nc(C#N)ncc1Cl (stereo not given)
- Activity (Plasmodium berghei [10]): Active
- Activity (Plasmodium berghei [11]): Active
- IC50 (Plasmodium falciparum [1]): 80.9 nM
- CC50 [2]: 4500 nM
- IC50 [3]: 3.4 nM
- inhibition (Plasmodium falciparum [4]): Active
- Activity (Plasmodium berghei [12]): 51%
- CC50 [5]: > 100000 nM
- Ratio CC50/IC50 [6]: 133
- IC50 (Plasmodium falciparum [7]): 33.8 nM
- Ratio CC50/IC50 [8]: >2959
- IC50 (Plasmodium falciparum [9]): 53.3 nM
- t1/2 [13]: 5.1 h

SMILES: CC(C)CN(NC(=O)C1CCC(=O)CC1)c1nc(C#N)ncc1Br
- Activity (Plasmodium berghei [14]): Active
- IC50 (Plasmodium falciparum [1]): 48.2 nM
- CC50 [2]: > 100000 nM
- Activity (Plasmodium berghei [15]): Active
- IC50 [3]: 58.4 nM
- inhibition (Plasmodium falciparum [4]): Active
- CC50 [5]: > 100000 nM
- Ratio CC50/IC50 [6]: >2079
- IC50 (Plasmodium falciparum [7]): 48.1 nM
- Ratio CC50/IC50 [8]: >2079

SMILES: O=C1C(O)=C([C@H]2CC[C@H](c3ccc(Cl)cc3)CC2)C(=O)c2ccccc21
- Activity (Plasmodium berghei [15]): Active

SMILES: N#Cc1ncc(Br)c(N(NC(=O)C2CCC3(CC2)OOC2(OO3)C3CC4CC(C3)CC2C4)C2CCCCC2)n1 (stereo not given)
- IC50 (Plasmodium falciparum [1]): 78.5 nM
- CC50 [2]: 1400 nM
- IC50 [3]: 25.3 nM
- inhibition (Plasmodium falciparum [4]): Active
- CC50 [5]: > 100000 nM
- Ratio CC50/IC50 [6]: 63
- IC50 (Plasmodium falciparum [7]): 22.4 nM
- Ratio CC50/IC50 [8]: >4464
- IC50 (Plasmodium falciparum [9]): 81.2 nM

SMILES: C[C@@H]1CC[C@H]2[C@@H](C)C(=O)O[C@@H]3O[C@@]4(C)CC[C@@H]1[C@]32OO4 [ARTEMISININ]
- Activity (Plasmodium berghei [14]): inactive
- IC50 (Plasmodium falciparum [1]): 36.2 nM
- Activity (Plasmodium berghei [15]): inactive
- IC50 (Plasmodium falciparum [7]): 14.1 nM
- IC50 (Plasmodium falciparum [9]): 7.7 nM

SMILES: COc1cc(NC(C)CCCN)c2ncccc2c1 (stereo not given)
- Activity (Plasmodium berghei [14]): Active

SMILES: CC(C)CN(NC(=O)CC1CCC2(CC1)OOC1(OO2)C2CC3CC(C2)CC1C3)c1nc(C#N)ncc1Br (stereo not given)
- IC50 (Plasmodium falciparum [1]): 18.9 nM
- CC50 [2]: 2300 nM
- IC50 [3]: 95.1 nM
- inhibition (Plasmodium falciparum [4]): Active
- CC50 [5]: 85500 nM
- Ratio CC50/IC50 [6]: 101
- IC50 (Plasmodium falciparum [7]): 22.8 nM
- Ratio CC50/IC50 [8]: 3750
